The source made the active and inactive calls. The calls are words filed in the database; no cut-off is given here.
Tested on: Plasmodium falciparum
Assay: Anti-malarial activity against intraerythrocytic ring stage culture of chloroquine-resistant Plasmodium falciparum Dd2 after 48 hrs by lactate dehydrogenase assay
Format: functional, organism-based
Details: Dd2, 48 h
Method in brief: (§1)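 Sorbitol-synchronised ring-stage parasites at 2% haematocrit and 1% parasitaemia, kept at 37 °C in 1% O2/3% CO2/96% N2, were given five-fold drug dilutions from 100 mM DMSO stocks for 48 h. Growth reference wells had no drug, and 0% wells had artemether at 100 nM. LDH was read with Malstat/APAD plus NBT/PES (1 h, dark, room temperature, A650). IC50 came from log dose–response curves of mean growth, n ≥ 6.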

Row | SMILES | IC50 [µM]
1 | C=CCOC[C@H]1Cc2c(n(CC3CCCCC3)c3ccccc23)[C@@H]2CCCC(=O)N12 | 9
2 | C=CCOC[C@H]1Cc2c(n(Cc3ccccc3)c3ccccc23)[C@@H]2C[C@@H](C=C)CC(=O)N12 | 1.1
3 | O=C1C=CC[C@H]2c3c(c4ccccc4n3Cc3ccccc3)C[C@H](COCc3ccccc3)N12 | 3.6
4 | C=C[C@H]1CC(=O)N2[C@@H](COCc3ccccc3)Cc3c(n(Cc4ccccc4)c4ccccc34)[C@@H]2C1 | 13
5 | C=CCOC[C@H]1Cc2c(n(Cc3ccncc3)c3ccccc23)[C@@H]2CCCC(=O)N12 | 2.1
6 | C=CCOC[C@H]1Cc2c(n(Cc3ccccc3)c3ccccc23)[C@@H]2CC=CC(=O)N12 | 1.7
7 | CCCOC[C@H]1Cc2c(n(Cc3ccccc3)c3ccccc23)[C@@H]2CCCC(=O)N12 | 2.8
8 | O=C1CCC[C@@H]2c3c(c4ccccc4n3Cc3ccccc3)C[C@@H](COCc3ccccc3)N12 | 12
9 | C=CCOC[C@@H]1Cc2c(n(CC=C)c3ccccc23)[C@H]2CCCC(=O)N12 | 16
10 | O=C1CCC[C@H]2c3[nH]c4ccccc4c3C[C@H](CO)N12 | 56
11 | COC[C@H]1Cc2c(n(Cc3ccccc3)c3ccccc23)[C@@H]2CCCC(=O)N12 | 1.3
12 | O=C1CCC[C@H]2c3c(c4ccccc4n3Cc3ccccc3)C[C@H](COCC3CCCCC3)N12 | 19
13 | COC[C@H]1Cc2c(n(Cc3ccccc3)c3ccccc23)[C@@H]2CCCCN12 | 3.3
14 | C=CCOC[C@H]1Cc2c(n(Cc3ccccc3)c3ccccc23)[C@@H]2CCCCN12 | 1.5
15 | C=C[C@@H]1CC(=O)N2[C@H](COCc3ccccc3)Cc3c(n(Cc4ccccc4)c4ccccc34)[C@H]2C1 | 20
16 | C=CCOC[C@H]1Cc2c(n(CC3CCC3)c3ccccc23)[C@@H]2CCCC(=O)N12 | 7
17 | O=C1CCC[C@H]2c3c(c4ccccc4n3Cc3ccccc3)C[C@H](COCc3ccccc3)N12 | 3.5
18 | C=CCn1c2c(c3ccccc31)C[C@H](CO)N1C(=O)CCC[C@@H]21 | 41
19 | COC[C@H]1Cc2c(n(C)c3ccccc23)[C@@H]2CCCC(=O)N12 | 29
20 | COC[C@@H]1Cc2c(n(Cc3ccccc3)c3ccccc23)[C@H]2CCCC(=O)N12 | 32
21 | O=C1CCC[C@@H]2c3[nH]c4ccccc4c3C[C@@H](CO)N12 | 71
22 | COC[C@@H]1Cc2c(n(C)c3ccccc23)[C@H]2CCCC(=O)N12 | 30
23 | C=CCOC[C@@H]1Cc2c(n(Cc3ccccc3)c3ccccc23)[C@H]2CCCC(=O)N12 | 35
24 | O=C1CCC[C@H]2c3c(c4ccccc4n3Cc3ccccc3)C[C@H](CO)N12 | 5
25 | C=CCOC[C@H]1Cc2c(n(Cc3ccccc3)c3ccccc23)[C@@H]2CCCC(=O)N12 | 1.3
26 | C=CCOC[C@H]1Cc2c(n(CC=C)c3ccccc23)[C@@H]2CCCC(=O)N12 | 13

Tested on: Plasmodium falciparum
Assay: Anti-malarial activity against intraerythrocytic ring stage culture of chloroquine-sensitive Plasmodium falciparum 3D7 after 48 hrs by lactate dehydrogenase assay
Format: functional, organism-based
Details: 3D7, 48 h
Method in brief: as §1

Row | SMILES | IC50 [µM]
27 | COC[C@H]1Cc2c(n(Cc3ccccc3)c3ccccc23)[C@@H]2CCCC(=O)N12 | 2.3
28 | COC[C@H]1Cc2c(n(C)c3ccccc23)[C@@H]2CCCC(=O)N12 | 41
29 | C=CCOC[C@H]1Cc2c(n(Cc3ccccc3)c3ccccc23)[C@@H]2CCCC(=O)N12 | 1.7

Tested on: Plasmodium falciparum
Assay: Anti-malarial activity against Plasmodium falciparum trophozoites assessed as induction of morphological changes at 5 uM
Format: functional, organism-based
Details: not given

Row | SMILES | Activity
30 | C=CCOC[C@H]1Cc2c(n(Cc3ccccc3)c3ccccc23)[C@@H]2C[C@@H](C=C)CC(=O)N12 | Active
31 | O=C1CCC[C@H]2c3c(c4ccccc4n3Cc3ccccc3)C[C@H](COCc3ccccc3)N12 | Active
